Source: PubChem BioAssay
Results filed as inconclusive are left out.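 The calls were made as follows, unless noted: active = growth inhibition above 25% in both replicates, a cutoff set 3 SD above the mean; inconclusive = above 25% in only one replicate; inactive = the rest.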

Tests used:
[1] = S. cerevisiae growth inhibition in permissive medium (OD615), pilot counter-assay for S. cerevisiae lifespan shortening project, permissive growth control (AID 705); details: OD615, 24 h, at 10 µM, active compounds read high
How it was run: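 Test system: Saccharomyces cerevisiae strain carrying genetically modified DeaD replicative-lifespan system; buffer or medium: SC raffinose/galactose permissive medium; dosing: one dose 10 µM, DMSO 0.25% final; times: 24 h exposure, 30 °C; measured by: OD at 615 nm; read-out basis: growth inhibition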

[2] = S. cerevisiae growth inhibition in restrictive medium, OD615, pilot screen, restrictive growth control, yeast lifespan reduction project (AID 706;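 active = growth inhibition above a set limit, 3 SD over mean compound inhibition, in both replicates, cut at about 43% in these data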;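 also: modified DeaD lifespan yeast strain shifted to restrictive glucose medium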); details: OD615, 48 h, at 10 µM, active compounds read high
How it was run: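 material = engineered S. cerevisiae DeaD strain | buffer or medium = glucose-based CSMM-D restrictive medium | dosing = one concentration, 10 µM final, 0.25% DMSO | schedule = 4 h pre-growth plus 48 h compound exposure, 30 °C | detection = OD615 absorbance reading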

[3] = doxorubicin toxicity protection in MRP-1 cells – H69AR cells, CellTiter-Glo, duplicate, MRP-1 activator project, pilot screen (AID 807;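 active = viability increase at or above a cutoff of the median across tested compounds plus 3 SD, cut at about 8.5% in these data, passing the limit was not always enough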;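 also: compound pretreatment 18-22 h then 72 h combined with doxorubicin; 0% = doxorubicin alone and 100% = vehicle without doxorubicin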); details: H69AR viability with doxorubicin, CellTiter-Glo luminescence; at 10 µM; active compounds read high
[4] = viability of HCT116 without oncogenic beta-catenin – human colon tumor cells, pilot screen (AID 823;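 active = cell viability at or below a set limit in both duplicate runs, the limit being the all-compound median minus 4 SD, cut at about 23% in these data, passing the limit was not always enough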;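 also: 0% = wells killed by 20 µM Hyamine and 100% = untreated DMSO cell wells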); details: HCT116 beta-catenin knockout viability, CellTiter-Glo, 60 h; at 10 µM; active compounds read low
[5] = viability of PTEN-null HCT116 cells – cell-based, HCT116 clonal line, CellTiter-Glo, pilot screen (AID 824;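 active = viability at or below 27.92% in each of two runs, the all-compound median minus 4 SD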;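 also: 0% = 20 µM Hyamine control and 100% = vehicle cell control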); details: HCT116 PTEN-deleted viability, 60 h, at 10 µM, active compounds read low
[6] = RAM pathway blockade in budding yeast – dse1pr::URA3 reporter, 5-FOA selection, pilot screen (AID 869;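 active = inhibition over a set limit, the all-compound mean plus 3 SD, in both replicate runs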;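 also: 0% = DMSO wells with no growth and 100% = 10 µM 1-NA-PP1 with full growth; RAM network block rescues cells from 5-FOA so hits raise OD615 growth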); details: S. cerevisiae dse1pr::URA3 5-FOA growth, OD615, 2 d; at 10 µM; active compounds read high; strain carries analog-sensitive mutant Cbk1 kinase
[7] = RAM signaling pathway blockade in yeast – S. cerevisiae, Pdr1DBD-CYC8 efflux-inhibited sensitized strain, primary screen (AID 1298;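 active = RAM network inhibition above 8.4% in each of two replicates, 3 SD over the compound average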;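 also: 0% = DMSO untreated cells without growth and 100% = 10 µM 1-NA-PP1 full growth; higher means more yeast growth rescued from 5-FOA killing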); details: S. cerevisiae cbk1-as DSE1-URA3 strain, 5-FOA growth OD615, 2 d; at 50 µM; active compounds read high

CC1CCCCN1Cc1nc2c(c(=O)n(C)c(=O)n2C)n1Cc1c(F)cccc1Cl (stereo not drawn)
inactive: growth inhibition [1] 1.95% | growth inhibition [2] -6.45% | viability increase [3] -3.05% | viability [4] 78.6% | viability [5] 79.2% | inhibition [6] 1.46% | RAM network inhibition [7] 0.66%

COc1ccc(-n2c(Cc3cc(=O)[nH]c(=O)[nH]3)nnc2SCc2ccccc2)cc1
inactive: growth inhibition [1] 6.28% | growth inhibition [2] -3.2% | viability increase [3] -0.7% | viability [4] 108% | viability [5] 103% | inhibition [6] 0.455% | RAM network inhibition [7] 3.82%

O=C(c1cccc(C(=O)N2CCN(c3ccccc3F)CC2)c1)N1CCN(c2ccccc2F)CC1
inactive: growth inhibition [1] -6.5% | growth inhibition [2] -6.43% | viability increase [3] -2.61% | viability [4] 56.8% | viability [5] 54.9% | inhibition [6] 3.28% | RAM network inhibition [7] 4.24%

CCc1ccc(C2CC(c3ccccc3)Nc3nc(N)nn32)cc1 (stereo not drawn)
inactive: growth inhibition [1] -5.9% | growth inhibition [2] -6.06% | viability increase [3] 0.7% | viability [4] 97.3% | viability [5] 100% | inhibition [6] -0.27% | RAM network inhibition [7] 5.98%

CSC1=NCCN1C(=O)c1ccc(S(=O)(=O)N2CCOCC2)cc1
inactive: growth inhibition [1] 3.77% | growth inhibition [2] 10.2% | viability increase [3] -1.31% | viability [4] 102% | viability [5] 94.1% | inhibition [6] 0.62% | RAM network inhibition [7] 3.04%

Cc1nc2cc(-c3cccc(F)c3)nn2c(C)c1CCC(=O)NC(C)CCc1ccco1 (stereo not drawn)
inactive: growth inhibition [1] -10.1% | growth inhibition [2] -2.46% | viability increase [3] -1.36% | viability [4] 69.7% | viability [5] 72.6% | inhibition [6] 0.955% | RAM network inhibition [7] 3.16%

O=C(O)CCCC(=O)N1CCN(c2cccc(Cl)c2)CC1
inactive: growth inhibition [1] -2.97% | growth inhibition [2] -1.71% | viability increase [3] -1.22% | viability [4] 95.2% | viability [5] 86.2% | inhibition [6] 2.33% | RAM network inhibition [7] 4.6%

COc1ccc(NS(=O)(=O)c2ccc(NS(=O)(=O)c3ccc(C)cc3)cc2)nn1
inactive: growth inhibition [1] -13.5% | growth inhibition [2] -7.58% | viability increase [3] 1.15% | viability [4] 92.9% | viability [5] 96.8% | inhibition [6] 2.95% | RAM network inhibition [7] 4.16%

CCOC(=O)N1CCN(C(=O)c2ccc3c(c2)N(CC)CCS3)CC1
inactive: growth inhibition [1] -2.54% | growth inhibition [2] 2.25% | viability increase [3] -0.26% | viability [4] 101% | viability [5] 97% | inhibition [6] 1.89% | RAM network inhibition [7] -1.13%

CCOC(=O)c1[nH]c(C)c(C(=O)Nc2ccc(C)c(C)c2)c1C
inactive: growth inhibition [1] -12.6% | growth inhibition [2] -10.7% | viability increase [3] -4.91% | viability [4] 64.1% | viability [5] 45.9% | inhibition [6] 1.46% | RAM network inhibition [7] 1.84%

COc1cc(C2N(c3ccc(Cl)cc3)C(=O)C3CCCN32)cc(OC)c1OC (stereo not drawn)
inactive: growth inhibition [1] -6.9% | growth inhibition [2] -0.835% | viability increase [3] -2.09% | viability [4] 101% | viability [5] 97.6% | inhibition [6] 2.28% | RAM network inhibition [7] 0.21%

CCn1c(COc2cccc3cccnc23)nnc1SCC(=O)O
inactive: growth inhibition [1] -4.3% | growth inhibition [2] 8.66% | viability increase [3] -0.53% | viability [4] 95.5% | viability [5] 91.5% | inhibition [6] 2.12% | RAM network inhibition [7] 0.05%

CC(c1cccnc1)N(CCN(C)C)C(=O)Nc1ccc(Cl)c(Cl)c1 (stereo not drawn)
inactive: growth inhibition [1] -5.64% | growth inhibition [2] -0.46% | viability increase [3] -3.34% | viability [4] 88.9% | viability [5] 84.4% | inhibition [6] 1.33% | RAM network inhibition [7] 5.39%

C=COCCn1c(-c2nonc2N)nc2ccccc21
inactive: growth inhibition [1] -6.54% | growth inhibition [2] -3.9% | viability increase [3] -4.61% | viability [4] 82.4% | viability [5] 74.9% | inhibition [6] 1.75% | RAM network inhibition [7] 6.18%

CCN(CC)S(=O)(=O)c1ccc(C(=O)C(C#N)c2ccccn2)cc1 (stereo not drawn)
inactive: growth inhibition [1] -12.8% | growth inhibition [2] -19.5% | viability increase [3] 1.28% | viability [4] 95.3% | viability [5] 102% | inhibition [6] 0.455% | RAM network inhibition [7] 5.32%

COc1ccc(Cl)cc1Nc1nc(N2CCCC2)nc(N2CCCC2)n1
inactive: growth inhibition [1] 2.74% | growth inhibition [2] 2.22% | viability increase [3] 0.95% | viability [4] 95.5% | viability [5] 93.3% | inhibition [6] 0.095% | RAM network inhibition [7] 6.43%

N#Cc1cccc(NC(=O)NCCc2c[nH]c3ccccc23)c1
inactive: growth inhibition [1] -17.4% | growth inhibition [2] 1.5% | viability increase [3] -4.55% | viability [4] 93.1% | viability [5] 90.2% | inhibition [6] -0.125% | RAM network inhibition [7] 4.4%

O=C(Cn1ncc2c(=O)oc3ccccc3c21)NCCN1CCN(c2ccccc2F)CC1
inactive: growth inhibition [1] 1.82% | growth inhibition [2] -16.2% | viability increase [3] -0.78% | viability [4] 92.8% | viability [5] 91.5% | inhibition [6] 0.705% | RAM network inhibition [7] 1.34%

CCOc1ccc(C2CC(c3ccc(OC)c(OC)c3)n3nc(N)nc3N2)cc1 (stereo not drawn)
inactive: growth inhibition [1] 2.68% | growth inhibition [2] 5.4% | viability increase [3] 0.31% | viability [4] 101% | viability [5] 92.7% | inhibition [6] 2.06% | RAM network inhibition [7] 5.15%

Cc1ccc2cc(CCNC(=O)C(C)(C)C)c(=O)[nH]c2c1
inactive: growth inhibition [1] -5.49% | growth inhibition [2] -13.2% | viability increase [3] 0.4% | viability [4] 105% | viability [5] 97.5% | inhibition [6] 0.125% | RAM network inhibition [7] 3.53%

CCSc1sccc1C1C(C#N)=C(N)N(c2cccnc2)C2=C1C(=O)CC(C)(C)C2 (stereo not drawn)
inactive: growth inhibition [1] -14.3% | growth inhibition [2] -6.69% | viability increase [3] -6.56% | viability [4] 92.1% | viability [5] 93.2% | inhibition [6] 0.9% | RAM network inhibition [7] 12.4%

Clc1ccc(CSc2nnc(-c3cccnc3)n2Cc2ccco2)c(Cl)c1
inactive: growth inhibition [1] 1.24% | growth inhibition [2] 34.1% | viability increase [3] -3.29% | viability [4] 87.3% | viability [5] 88.2% | inhibition [6] 2.67% | RAM network inhibition [7] 11.6%

O=C1C2C3C=CC(C3)C2C(=O)N1c1ccccc1 (stereo not drawn)
inactive: growth inhibition [1] -0.875% | growth inhibition [2] 4.47% | viability increase [3] 0.71% | viability [4] 100% | viability [5] 98.7% | inhibition [6] 1.81% | RAM network inhibition [7] 1.49%

CC1(C)CC2(CC(C)(C)N1)OC(=O)N1CCc3ccccc3C12C (stereo not drawn)
inactive: growth inhibition [1] -4.17% | growth inhibition [2] -7.5% | viability increase [3] -1.65% | viability [4] 106% | viability [5] 97.9% | inhibition [6] 2.3% | RAM network inhibition [7] 6.97%
